Assay [1] has as its target T1, Adenosine A2 receptor (Rattus norvegicus) (UniProt P29276+P30543). In words: Percent displacement from adenosine A2 receptor at 10e-5 M in rat striatal membrane in vitro. In kind it is cell membranes.
The next assay addresses Adenosine A2 receptor (Rattus norvegicus, UniProt P29276+P30543). Briefly: Binding affinity for adenosine A2 receptor in vitro using rat striatal membrane. The format is cell membranes. In a few lines:
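Rat striatal membranes in 50 mM Tris-HCl, 10 mM MgCl2, pH 7.7, adenosine deaminase treated (1 U/mL, 30 min). Incubated with [3H]NECA (4 nM, 50 μL) plus 0.11 μM cyclopentyladenosine and competitor for 60 min at 25 °C. Nonspecific binding defined with 5 μM NECA. GF/B filtration, scintillation counting, triplicate. IC50 from log-logit regression, Ki via Cheng-Prusoff, one experiment.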

Assay [2] addresses T2, Adenosine receptor A1 (Rattus norvegicus) (UniProt P25099).
T2 sequence (whole entry): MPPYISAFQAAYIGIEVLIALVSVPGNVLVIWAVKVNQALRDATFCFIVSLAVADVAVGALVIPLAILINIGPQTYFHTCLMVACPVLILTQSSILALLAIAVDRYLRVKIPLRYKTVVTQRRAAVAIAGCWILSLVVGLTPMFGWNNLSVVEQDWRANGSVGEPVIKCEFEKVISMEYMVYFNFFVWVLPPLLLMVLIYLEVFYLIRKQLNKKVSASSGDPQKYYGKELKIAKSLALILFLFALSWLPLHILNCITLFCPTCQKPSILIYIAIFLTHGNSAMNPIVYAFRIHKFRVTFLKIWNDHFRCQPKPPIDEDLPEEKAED
In words: Percent displacement from adenosine A1 receptor at 10e-7 M in rat brain membrane in vitro. The format is cell membranes.

The target of another assay is T3, Adenosine receptor A1 (Rattus norvegicus, UniProt P25099).
T3 sequence (P25099 whole entry): T2 sequence (whole entry)
In words: Binding affinity for adenosine A1 receptor in vitro using rat brain membranes. In kind it is cell membranes. The method in brief: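 Whole rat brain membranes, homogenized in 50 mM Tris-HCl pH 7.4 and spun at 1090g then 48000g, pretreated with adenosine deaminase 1 U/mL for 30 min. Nonspecific binding defined with 10 μM PIA. Separated by GF/B filtration and scintillation counted, in triplicate. IC50 from log-logit regression, Ki via Cheng-Prusoff, one experiment.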

A further assay deals with Mus musculus. In words: Effective dose for phenylbenzoquinone-induced writhing in mice after peroral administration expressed as analgesic activity. The format is functional. The method in brief: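 Mice dosed orally (0.5 mL/20 g); 1 h later given 0.02% phenylbenzoquinone in hydroalcoholic solution ip (0.20-0.24 mL). Writhings and stretches counted from minute 5 to minute 10. Six animals per group. Inhibition taken against the control mean; ED50 (50% decrease) by linear regression.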
Background: An intraperitoneal irritant provokes the stretching counted in writhing tests.

Assay [3] deals with T2, Adenosine receptor A1 (Rattus norvegicus). Briefly: Percent displacement from adenosine A1 receptor at 10e-5 M in rat brain membrane in vitro. In kind it is cell membranes.
The target in assay [4] is T1, Adenosine A2 receptor (Rattus norvegicus). In words: Percent displacement from adenosine A2 receptor at 10e-7 M in rat striatal membrane in vitro. The conditions noted are these: Striatum. The format is cell membranes.

Active and inactive are the calls of the source. The rule behind the calls is not given here.

Broadly, the Ki is a measure of affinity in units of concentration, obtained from inhibition or displacement. High values mean weaker binding, low ones tighter binding. As a reminder, the ED50 is the midpoint of the dose-response relation. On to `Cc1ccc(C)c(Cn2cc(CCNc3ncnc4c3ncn4[C@@H]3O[C@H](C(=O)NC4CC4)[C@@H](O)[C@H]3O)c3cc(C)ccc32)c1`, for which the Displacement in assay [1] turned out to be 70%; in assay [2] it was 50%; in assay [3], 100%; in assay [4], 3%. For the same compound, the Ki came out at 890 nM on Adenosine A2 receptor and 62 nM at Adenosine receptor A1. In the assay with Mus musculus (po), this compound yielded a 50% effective dose (ED50) of 0.9 mg/kg.
Consider `O=C(NC1CC1)[C@H]1OC(n2cnc3c(NCCc4cn(Cc5ccccc5)c5ccccc45)ncnc32)[C@H](O)[C@@H]1O` (stereo not given in full), for which the Displacement in assay [1] was found to be 94%; in assay [2], 35%; in assay [3], 99%; in assay [4] it was 41%. Moreover, the Ki on Adenosine A2 receptor turned out to be 270 nM; on Adenosine receptor A1 it was 40 nM. The compound also gave an ED50 with Mus musculus (po) of 18.1 mg/kg.
For the compound `O=C(NC1CC1)[C@H]1OC(n2cnc3c(NCCc4c(-c5ccccc5)[nH]c5ccccc45)ncnc32)[C@H](O)[C@@H]1O` (stereo not given in full), the Displacement is 71% in assay [1], 20% in assay [2], 84% in assay [3] and 10% in assay [4]. In the assay with Mus musculus (po), this compound yielded an ED50 of 27.1 mg/kg.
The corresponding values for `Cc1ccc(C)c(Cn2c(C)c(CCNc3ncnc4c3ncn4C3O[C@H](C(=O)NC4CC4)[C@@H](O)[C@H]3O)c3ccccc32)c1` (stereo not given in full) are 60%, 5%, 56%, 7% and 1.2 mg/kg.
In the case of `OC[C@H]1OC(n2cnc3c(NCCc4cn(Cc5c(Cl)cccc5Cl)c5ccccc45)ncnc32)[C@H](O)[C@@H]1O` (stereo not given in full), the Displacement was found to be 91% in assay [1], 15% in assay [2], 92% in assay [3] and 35% in assay [4]. For the same compound, in the assay on Mus musculus, the ED50 result was “inactive”.
For the compound `C=CCn1cc(CCNc2ncnc3c2ncn3C2O[C@H](C(=O)NC3CC3)[C@@H](O)[C@H]2O)c2ccccc21` (stereo not given in full), the Displacement in assay [1] was determined as 80%; in assay [2] it was 56%; in assay [3], 100%; in assay [4] it was 17%. Also, the inhibition constant Ki at Adenosine A2 receptor came out at 280 nM; on Adenosine receptor A1, 39 nM. The same compound had an ED50 in the assay on Mus musculus (po) of 5.3 mg/kg.
Consider `COc1ccc(Cn2cc(CCNc3ncnc4c3ncn4C3O[C@H](C(=O)NC4CC4)[C@@H](O)[C@H]3O)c3ccccc32)cc1` (stereo not given in full), for which the Displacement in assay [1] was 100%; in assay [2], 42%; in assay [3] it was 98%; in assay [4], 59%. The compound further came in with an ED50 in the assay on Mus musculus (po) of 71.6 mg/kg.
With `CN(C)c1ccccc1Cn1cc(CCNc2ncnc3c2ncn3C2O[C@H](C(=O)NC3CC3)[C@@H](O)[C@H]2O)c2ccccc21` (stereo not given in full), the Displacement in assay [1] is 92%; in assay [2], 33%; in assay [3] it was 99%; in assay [4], 5%. Also, the Ki at Adenosine A2 receptor stood at 760 nM; at Adenosine receptor A1, 170 nM. This compound had an ED50 with Mus musculus (po) of 1.9 mg/kg.
Regarding `COc1ccccc1Cn1cc(CCNc2ncnc3c2ncn3C2O[C@H](C(=O)NC3CC3)[C@@H](O)[C@H]2O)c2ccccc21` (stereo not given in full), the Displacement in assay [1] is 89%; in assay [2], 42%; in assay [3], 100%; in assay [4], 23%. For the same compound, the Ki at Adenosine A2 receptor amounted to 810 nM; at Adenosine receptor A1 it was 170 nM. Also, the ED50 in the assay with Mus musculus (po) stood at 2.3 mg/kg.
As for `O=C(NC1CC1)[C@H]1OC(n2cnc3c(NCCc4cn(Cc5ccccn5)c5ccccc45)ncnc32)[C@H](O)[C@@H]1O` (stereo not given in full), the Ki at Adenosine A2 receptor is 390 nM; on Adenosine receptor A1, 39 nM.
As for `Cc1c(CCNc2ncnc3c2ncn3[C@@H]2O[C@H](C(=O)NC3CC3)[C@@H](O)[C@H]2O)c2ccccc2n1C1CCCC1`, the Displacement amounted to 92% in assay [1], 15% in assay [2], 77% in assay [3] and 6% in assay [4]. The Ki at Adenosine A2 receptor stood at 2180 nM; at Adenosine receptor A1, 895 nM. In addition, the 50% effect level with Mus musculus (po) (ED50) was put at a dose of 0.5 mg/kg.
Regarding `Cc1ccc(C)c(Cn2cc(CCNc3ncnc4c3ncn4C3O[C@H](C(=O)NC4CC4)[C@@H](O)[C@H]3O)c3ccccc32)c1` (stereo not given in full), the Displacement worked out at 85% in assay [1], 26% in assay [2], 93% in assay [3] and 9% in assay [4]. Also, the figures for the inhibition constant Ki on Adenosine A2 receptor and at Adenosine receptor A1 were 670 nM and 140 nM, respectively. The compound further had an ED50 in the assay with Mus musculus (po) of 2.4 mg/kg.
With `Cn1cc(CCNc2ncnc3c2ncn3C2O[C@H](C(=O)NC3CC3)[C@@H](O)[C@H]2O)c2ccccc21` (stereo not given in full), the Displacement is 91% in assay [1], 76% in assay [2], 99% in assay [3] and 29% in assay [4]. On Adenosine A2 receptor, this compound had a Ki of 270 nM. In the assay with Mus musculus (po), this compound had an ED50 of 3 mg/kg.
As to `O=C(NC1CC1)[C@H]1OC(n2cnc3c(NCCc4cn(Cc5ccc(Cl)cc5)c5ccccc45)ncnc32)[C@H](O)[C@@H]1O` (stereo not given in full), the Displacement in assay [1] stood at 91%; in assay [2], 46%; in assay [3], 98%; in assay [4] it was 30%. Moreover, the inhibitory constant (Ki) on Adenosine A2 receptor was found to be 320 nM; on Adenosine receptor A1 it was 50 nM. Moreover, it took a dose of 0.9 mg/kg to reach the 50% effect level in the assay with Mus musculus (po) (ED50).
Take `Cc1ccc(C)c(Cn2cc(CCNc3ncnc4c3ncn4C3O[C@H](C(=O)NCCN4CCOCC4)[C@@H](O)[C@H]3O)c3ccccc32)c1` (stereo not given in full): the Displacement in assay [1] worked out at 19%; in assay [2] it was 5%; in assay [3] it was 5%; in assay [4] it was 0%. The same compound displayed an ED50 with Mus musculus (po) above 60 mg/kg.
As to `OC[C@H]1O[C@@H](n2cnc3c(NCCc4cn(Cc5ccc(Cl)cc5)c5ccccc45)ncnc32)[C@H](O)[C@@H]1O`, the Displacement is 97% in assay [1], 71% in assay [2], 100% in assay [3] and 59% in assay [4]. Further, the results for the Ki on Adenosine A2 receptor and on Adenosine receptor A1 were 140 nM and 11 nM, respectively. This compound also gave an ED50 with Mus musculus (po) of 40.8 mg/kg.
Regarding `O=C(NC1CC1)[C@H]1OC(n2cnc3c(NCCc4cn(CCN5CCCCC5)c5ccccc45)ncnc32)[C@H](O)[C@@H]1O` (stereo not given in full), the Displacement in assay [1] is 96%; in assay [2], 90%; in assay [3] it was 99%; in assay [4], 44%. Also, the Ki on Adenosine A2 receptor was 120 nM; on Adenosine receptor A1, 8.3 nM. In addition, the 50% effect level with Mus musculus (po) (ED50) was put at a dose of 7.3 mg/kg.
For `Cc1ccc(C)c(Cn2cc(CC(C)Nc3ncnc4c3ncn4C3O[C@H](C(=O)NC4CC4)[C@@H](O)[C@H]3O)c3ccccc32)c1` (stereo not given in full), the Displacement in assay [1] came out at 84%; in assay [2] it was 21%; in assay [3] it was 96%; in assay [4], 9%. For the same compound, the Ki on Adenosine A2 receptor was determined as 2200 nM; on Adenosine receptor A1, 180 nM. For the same compound, the ED50 in the assay on Mus musculus (po) was found to be 3.6 mg/kg.
In the case of `COc1ccc2c(c1)c(CCNc1ncnc3c1ncn3C1O[C@H](C(=O)NC3CC3)[C@@H](O)[C@H]1O)cn2Cc1cc(C)ccc1C` (stereo not given in full), the Displacement in assay [1] amounted to 91%; in assay [2], 16%; in assay [3], 100%; in assay [4], 17%. In the assay on Mus musculus (po), this compound showed an ED50 of 46.3 mg/kg.
For `O=C(NC1CC1)[C@H]1OC(n2cnc3c(NCCc4cn(CCN5CCOCC5)c5ccccc45)ncnc32)[C@H](O)[C@@H]1O` (stereo not given in full), the Displacement amounted to 88% in assay [1], 52% in assay [2], 100% in assay [3] and 20% in assay [4]. This compound gave an ED50 in the assay with Mus musculus (po) above 30 mg/kg.
The corresponding values for `CC(Cc1cn(C2CCCC2)c2ccccc12)Nc1ncnc2c1ncn2C1O[C@H](C(=O)NC2CC2)[C@@H](O)[C@H]1O` (stereo not given in full) are 85%, 45%, 96%, 21% and 2.2 mg/kg.
On to `O=C(NC1CC1)[C@H]1OC(n2cnc3c(NCCc4cn(Cc5ccc(Cl)s5)c5ccccc45)ncnc32)[C@H](O)[C@@H]1O` (stereo not given in full), for which the Displacement in assay [1] stood at 82%; in assay [2], 47%; in assay [3], 100%; in assay [4] it was 6%. The compound also registered an ED50 in the assay with Mus musculus (po) of 26.2 mg/kg.
The like results for `Cc1ccccc1Cn1cc(CCNc2ncnc3c2ncn3C2O[C@H](C(=O)NC3CC3)[C@@H](O)[C@H]2O)c2ccccc21` (stereo not given in full) were, in that order, 93%, 40%, 98%, 27% and below 3 mg/kg.

(Values after ChEMBL document CHEMBL1127433, “N6-substituted adenosine receptor agonists. Synthesis and pharmacological activity as potent antinociceptive agents” (J Med Chem, 1994).)
